Results: ChEMBL document CHEMBL4387720, “Lead generation of 1,2-dithiolanes as exon 19 and exon 21 mutant EGFR tyrosine kinase inhibitors” (Bioorg Med Chem Lett, 2019)

Assays:
[1] = target: Epidermal growth factor receptor (Homo sapiens, UniProt P00533, G719S); assay: Binding affinity to human partial length EGFR G719S mutant (R669 to V1011 residues) expressed in bacterial expression system by KinomeScan assay
Procedure, shortened: (§1)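 Competition binding against an immobilized active-site-directed ligand. Bound kinase is quantified by qPCR of its DNA tag. Kd values come from duplicate 11-point dose-response curves.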

[2] = target: T1, Epidermal growth factor receptor (Homo sapiens, UniProt P00533); assay: Binding affinity to human partial length wild type EGFR (R669 to V1011 residues) expressed in bacterial expression system by kinomescan assay; procedure, shortened: as §1
A549 [3] = assay: Cytotoxicity against human A549 cells assessed as reduction in measured protein incubated for 48 hrs by SRB assay; assay type: functional; settings: A549, 48 h, read-out: LC50 (the source's name)
Procedure, shortened: (§2)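 Tested in the NCI-60 panel with a five-dose response curve, each value the mean of 2 experiments.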

NCI-H460 [4] = assay: Therapeutic index, ratio of LC50 for human NCI-H460 cells to GI50 for human NCI-H460 cells; assay type: functional
Procedure, shortened: (§3)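 NCI-60 panel cell growth assay. Five-point dose-response curves; each value is the average of 2 experiments. […] Therapeutic index is calculated as LC50/GI50.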

Cytochrome P450 2C19 = Cytochrome P450 2C19 (Homo sapiens, UniProt P33261); assay: Inhibition of CYP2C19 (unknown origin); assay type: ADME
[5] = target: T2, Epidermal growth factor receptor (Homo sapiens, UniProt P00533, L858R)
Cytochrome P450 1A2 = Cytochrome P450 1A2 (Homo sapiens, UniProt P05177); assay: Inhibition of CYP1A2 (unknown origin); assay type: ADME
CCRF-CEM [6] = assay: Therapeutic index, ratio of LC50 for human CCRF-CEM cells to GI50 for human CCRF-CEM cells; assay type: functional
Procedure, shortened: (§4)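 NCI-60 panel screen using five-dose response curves, each value an average of 2 experiments. […] The therapeutic index is calculated as LC50/GI50 for the same cell line.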

[7] = Half life in human liver microsomes; assay type: ADME, Microsome
[8] = Half life in rat liver microsomes; assay type: ADME, Microsome
CCRF-CEM [9] = assay: cells; assay type: functional; settings: Homo sapiens, 48 h
[10] = target: Epidermal growth factor receptor (Homo sapiens, UniProt P00533, E746-A750DEL); assay: Binding affinity to human partial length EGFR E746-A750 deletion mutant expressed in bacterial expression system by KinomeScan assay; procedure, shortened: as §1
NCI-H322M [11] = assay: Therapeutic index, ratio of LC50 for human NCI-H322M cells to GI50 for human NCI-H322M cells; assay type: functional; procedure, shortened: as §4
[12] = target: Tyrosine-protein kinase ITK/TSK (Homo sapiens) (UniProt Q08881); assay: Inhibition of probe binding to ITK (unknown origin) using rabbit reticulate lysate system at 250 nM after 1 hr by luminescence assay relative to control
[13] = Half life in rat S9 fraction; assay type: ADME, subcellular
Cytochrome P450 2D6 = Cytochrome P450 2D6 (Homo sapiens, UniProt P10635); assay: Inhibition of CYP2D6 (unknown origin); assay type: ADME
Cytochrome P450 2C9 = Cytochrome P450 2C9 (Homo sapiens, UniProt P11712); assay: Inhibition of CYP2C9 (unknown origin); assay type: ADME
[14] = Half life in human S9 fraction; assay type: ADME, subcellular
MOLT-4 [15] = assay: Cytotoxicity against human MOLT4 cells assessed as reduction in measured protein incubated for 48 hrs by SRB assay; assay type: functional; settings: MOLT-4, 48 h, read-out: LC50 (the source's name); procedure, shortened: as §2
NCI-H322M [16] = assay: Cytotoxicity against human NCI-H322M cells assessed as reduction in measured protein incubated for 48 hrs by SRB assay; assay type: functional; settings: read-out: LC50 (the source's name); procedure, shortened: as §2
[17] = target: T1, Epidermal growth factor receptor; assay: Inhibition of probe binding to wild type EGFR (unknown origin) using rabbit reticulate lysate system after 1 hr by luminescence assay
[18] = target: Epidermal growth factor receptor (Homo sapiens, UniProt P00533, A750P/L747-E749DEL); assay: Binding affinity to human partial length EGFR L747-E749del/A750P mutant expressed in bacterial expression system by KinomeScan assay; procedure, shortened: as §1
[19] = Half life in rat hepatocytes; assay type: ADME, cell-based, Hepatocyte
[20] = target: Receptor tyrosine-protein kinase erbB-2 (Homo sapiens, UniProt P04626); assay: Inhibition of probe binding to HER2 (unknown origin) using rabbit reticulate lysate system after 1 hr by luminescence assay
Procedure, shortened: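 Homogeneous competition binding in rabbit reticulocyte lysate with kinase expressed in the lysate. IC50 taken from a ten-point dose-response curve; value is the average of triplicate experiments.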

CCRF-CEM [21] = assay: Cytotoxicity against human CCRF-CEM cells assessed as reduction in measured protein incubated for 48 hrs by SRB assay; assay type: functional; settings: read-out: LC50 (the source's name); procedure, shortened: as §2
[22] = target: Tyrosine-protein kinase BTK (Homo sapiens) (UniProt Q06187); assay: Inhibition of probe binding to BTK (unknown origin) using rabbit reticulate lysate system at 250 nM after 1 hr by luminescence assay relative to control
Cytochrome P450 3A4 = Cytochrome P450 3A4 (Homo sapiens, UniProt P08684); assay: Inhibition of CYP3A4 (unknown origin); assay type: ADME
Cytochrome P450 2B6 = Cytochrome P450 2B6 (Homo sapiens, UniProt P20813); assay: Inhibition of CYP2B6 (unknown origin); assay type: ADME
NCI-H460 [23] = assay: cells; assay type: functional; settings: Homo sapiens, NCI-H460, 48 h
[24] = target: T2, Epidermal growth factor receptor; assay: Binding affinity to human partial length EGFR L858R mutant (R669 to V1011 residues) expressed in bacterial expression system by kinomescan assay
Procedure, shortened: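 Competition binding against an immobilized active-site-directed ligand; bound kinase quantified by qPCR of its DNA tag. Kd taken from duplicate 11-point dose-response curves.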

A549 [25] = assay: Therapeutic index, ratio of LC50 for human A549 cells to GI50 for human A549 cells; assay type: functional; procedure, shortened: as §3
NCI-H322M [26] = assay: cells; assay type: functional; settings: Homo sapiens, 48 h
[27] = target: Epidermal growth factor receptor (Homo sapiens, UniProt P00533, L747-S752DEL/P753S); assay: Binding affinity to human partial length EGFR L747-S752del/P753S mutant expressed in bacterial expression system by KinomeScan assay; procedure, shortened: as §1
MOLT-4 [28] = assay: Therapeutic index, ratio of LC50 for human MOLT4 cells to GI50 for human MOLT4 cells; assay type: functional; procedure, shortened: as §4
[29] = target: Epidermal growth factor receptor (Homo sapiens, UniProt P00533, S752-I759DEL); assay: Binding affinity to human partial length EGFR S752-I759 deletion mutant expressed in bacterial expression system by KinomeScan assay; procedure, shortened: as §1
[30] = target: Epidermal growth factor receptor (Homo sapiens, UniProt P00533, L858R/T790M); assay: Inhibition of human partial length EGFR L858R/T790M mutant (R669 to V1011 residues) expressed in mammalian expression system by competition binding assay based KinomeScan assay; procedure, shortened: as §1
Cytochrome P450 2C8 = Cytochrome P450 2C8 (Homo sapiens, UniProt P10632); assay: Inhibition of CYP2C8 (unknown origin); assay type: ADME
A549 [31] = assay: cells; assay type: functional; settings: Homo sapiens, A549, 48 h

T1 sequence (P00533 whole entry, the tested form may be a part): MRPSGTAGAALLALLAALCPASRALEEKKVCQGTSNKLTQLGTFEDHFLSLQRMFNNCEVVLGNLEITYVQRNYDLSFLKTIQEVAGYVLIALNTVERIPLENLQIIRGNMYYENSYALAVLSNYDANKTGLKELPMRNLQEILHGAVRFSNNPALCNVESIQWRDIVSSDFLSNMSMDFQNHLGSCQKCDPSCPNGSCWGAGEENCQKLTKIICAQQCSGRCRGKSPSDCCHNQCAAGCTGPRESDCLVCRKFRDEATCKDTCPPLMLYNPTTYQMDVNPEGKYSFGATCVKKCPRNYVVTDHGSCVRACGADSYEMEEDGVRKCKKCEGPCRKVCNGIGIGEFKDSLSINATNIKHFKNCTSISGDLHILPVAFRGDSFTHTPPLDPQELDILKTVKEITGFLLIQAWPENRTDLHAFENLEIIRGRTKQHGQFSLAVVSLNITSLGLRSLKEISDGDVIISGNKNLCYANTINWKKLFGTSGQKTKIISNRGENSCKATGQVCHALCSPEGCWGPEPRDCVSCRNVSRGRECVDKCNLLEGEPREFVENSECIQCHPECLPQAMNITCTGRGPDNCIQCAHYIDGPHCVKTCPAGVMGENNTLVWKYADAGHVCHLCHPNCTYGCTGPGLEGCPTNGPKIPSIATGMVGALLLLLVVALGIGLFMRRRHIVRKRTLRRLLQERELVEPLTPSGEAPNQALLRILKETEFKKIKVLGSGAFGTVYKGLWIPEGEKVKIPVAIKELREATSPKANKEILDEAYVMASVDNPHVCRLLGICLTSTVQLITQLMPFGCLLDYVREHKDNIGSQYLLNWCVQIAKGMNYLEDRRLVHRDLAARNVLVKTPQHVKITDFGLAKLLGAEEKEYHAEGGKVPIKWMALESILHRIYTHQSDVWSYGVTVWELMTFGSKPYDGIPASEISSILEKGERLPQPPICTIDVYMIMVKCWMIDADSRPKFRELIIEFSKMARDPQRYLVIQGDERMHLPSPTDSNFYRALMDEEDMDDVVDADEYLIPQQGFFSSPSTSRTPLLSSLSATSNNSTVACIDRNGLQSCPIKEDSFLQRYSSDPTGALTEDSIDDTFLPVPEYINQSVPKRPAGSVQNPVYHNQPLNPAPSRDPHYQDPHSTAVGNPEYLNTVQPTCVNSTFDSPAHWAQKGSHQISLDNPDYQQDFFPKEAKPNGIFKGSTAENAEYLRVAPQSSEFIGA
T2 sequence (P00533 25-1210 L858R limits assumed): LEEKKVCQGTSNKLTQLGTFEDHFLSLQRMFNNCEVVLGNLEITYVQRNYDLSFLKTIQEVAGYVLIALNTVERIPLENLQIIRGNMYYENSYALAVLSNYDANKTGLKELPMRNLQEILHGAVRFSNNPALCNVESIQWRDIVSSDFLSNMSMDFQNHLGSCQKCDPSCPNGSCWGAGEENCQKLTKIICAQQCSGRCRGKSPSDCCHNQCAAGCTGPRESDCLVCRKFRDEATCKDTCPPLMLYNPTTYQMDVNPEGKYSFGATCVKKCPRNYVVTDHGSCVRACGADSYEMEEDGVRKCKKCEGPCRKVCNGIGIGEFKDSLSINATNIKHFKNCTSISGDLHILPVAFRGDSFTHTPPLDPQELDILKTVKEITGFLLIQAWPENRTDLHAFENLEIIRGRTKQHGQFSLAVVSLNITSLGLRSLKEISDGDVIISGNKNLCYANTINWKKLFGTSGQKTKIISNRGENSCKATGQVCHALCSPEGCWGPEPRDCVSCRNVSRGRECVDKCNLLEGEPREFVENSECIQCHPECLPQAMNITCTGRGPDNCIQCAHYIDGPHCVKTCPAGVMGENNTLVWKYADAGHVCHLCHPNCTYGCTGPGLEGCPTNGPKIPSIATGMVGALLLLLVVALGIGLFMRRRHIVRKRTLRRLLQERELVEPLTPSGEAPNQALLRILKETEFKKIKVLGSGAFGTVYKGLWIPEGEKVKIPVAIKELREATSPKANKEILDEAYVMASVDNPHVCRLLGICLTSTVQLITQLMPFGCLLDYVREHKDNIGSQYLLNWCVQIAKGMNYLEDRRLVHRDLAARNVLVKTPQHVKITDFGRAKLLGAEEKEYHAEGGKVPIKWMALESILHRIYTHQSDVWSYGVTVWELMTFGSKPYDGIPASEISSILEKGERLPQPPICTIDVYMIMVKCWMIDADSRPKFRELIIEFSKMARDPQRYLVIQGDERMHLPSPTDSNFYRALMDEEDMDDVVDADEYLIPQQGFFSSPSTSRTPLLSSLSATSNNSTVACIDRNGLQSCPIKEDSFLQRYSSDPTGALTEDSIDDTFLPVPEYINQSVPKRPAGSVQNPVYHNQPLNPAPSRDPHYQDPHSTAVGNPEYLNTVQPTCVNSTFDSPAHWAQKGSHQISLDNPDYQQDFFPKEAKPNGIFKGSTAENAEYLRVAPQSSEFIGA
Sequence of Cytochrome P450 2C8 (P10632 whole entry): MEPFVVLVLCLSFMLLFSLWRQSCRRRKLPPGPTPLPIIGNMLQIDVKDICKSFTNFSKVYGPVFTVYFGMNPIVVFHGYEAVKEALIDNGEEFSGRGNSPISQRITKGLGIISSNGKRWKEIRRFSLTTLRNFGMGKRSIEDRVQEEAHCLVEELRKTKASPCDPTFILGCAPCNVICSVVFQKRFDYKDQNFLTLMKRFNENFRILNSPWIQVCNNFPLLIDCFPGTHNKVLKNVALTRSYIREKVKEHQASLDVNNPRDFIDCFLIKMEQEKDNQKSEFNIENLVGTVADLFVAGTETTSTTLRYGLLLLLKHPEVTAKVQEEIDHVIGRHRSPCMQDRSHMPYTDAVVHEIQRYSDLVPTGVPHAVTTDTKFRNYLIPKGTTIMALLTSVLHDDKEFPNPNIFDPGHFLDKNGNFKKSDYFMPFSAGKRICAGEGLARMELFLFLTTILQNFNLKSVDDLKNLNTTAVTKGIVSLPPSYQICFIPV
Sequence of Cytochrome P450 2C9 (P11712 whole entry): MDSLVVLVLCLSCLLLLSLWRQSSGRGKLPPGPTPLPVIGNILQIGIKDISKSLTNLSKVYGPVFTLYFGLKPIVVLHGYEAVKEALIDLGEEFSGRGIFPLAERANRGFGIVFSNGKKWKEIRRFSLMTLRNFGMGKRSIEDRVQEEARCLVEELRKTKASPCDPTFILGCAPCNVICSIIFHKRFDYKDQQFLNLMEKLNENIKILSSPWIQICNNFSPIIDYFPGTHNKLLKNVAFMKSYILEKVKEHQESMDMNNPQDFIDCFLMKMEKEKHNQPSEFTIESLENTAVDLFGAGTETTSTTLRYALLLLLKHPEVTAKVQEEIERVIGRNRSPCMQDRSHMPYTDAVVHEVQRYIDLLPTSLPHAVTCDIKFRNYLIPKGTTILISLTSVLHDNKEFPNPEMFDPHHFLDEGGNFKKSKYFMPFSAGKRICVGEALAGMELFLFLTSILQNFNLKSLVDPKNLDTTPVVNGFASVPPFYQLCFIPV
Sequence of Epidermal growth factor receptor (Homo sapiens, UniProt P00533, E746-A750DEL) (P00533 whole entry E746-A750del, looked up): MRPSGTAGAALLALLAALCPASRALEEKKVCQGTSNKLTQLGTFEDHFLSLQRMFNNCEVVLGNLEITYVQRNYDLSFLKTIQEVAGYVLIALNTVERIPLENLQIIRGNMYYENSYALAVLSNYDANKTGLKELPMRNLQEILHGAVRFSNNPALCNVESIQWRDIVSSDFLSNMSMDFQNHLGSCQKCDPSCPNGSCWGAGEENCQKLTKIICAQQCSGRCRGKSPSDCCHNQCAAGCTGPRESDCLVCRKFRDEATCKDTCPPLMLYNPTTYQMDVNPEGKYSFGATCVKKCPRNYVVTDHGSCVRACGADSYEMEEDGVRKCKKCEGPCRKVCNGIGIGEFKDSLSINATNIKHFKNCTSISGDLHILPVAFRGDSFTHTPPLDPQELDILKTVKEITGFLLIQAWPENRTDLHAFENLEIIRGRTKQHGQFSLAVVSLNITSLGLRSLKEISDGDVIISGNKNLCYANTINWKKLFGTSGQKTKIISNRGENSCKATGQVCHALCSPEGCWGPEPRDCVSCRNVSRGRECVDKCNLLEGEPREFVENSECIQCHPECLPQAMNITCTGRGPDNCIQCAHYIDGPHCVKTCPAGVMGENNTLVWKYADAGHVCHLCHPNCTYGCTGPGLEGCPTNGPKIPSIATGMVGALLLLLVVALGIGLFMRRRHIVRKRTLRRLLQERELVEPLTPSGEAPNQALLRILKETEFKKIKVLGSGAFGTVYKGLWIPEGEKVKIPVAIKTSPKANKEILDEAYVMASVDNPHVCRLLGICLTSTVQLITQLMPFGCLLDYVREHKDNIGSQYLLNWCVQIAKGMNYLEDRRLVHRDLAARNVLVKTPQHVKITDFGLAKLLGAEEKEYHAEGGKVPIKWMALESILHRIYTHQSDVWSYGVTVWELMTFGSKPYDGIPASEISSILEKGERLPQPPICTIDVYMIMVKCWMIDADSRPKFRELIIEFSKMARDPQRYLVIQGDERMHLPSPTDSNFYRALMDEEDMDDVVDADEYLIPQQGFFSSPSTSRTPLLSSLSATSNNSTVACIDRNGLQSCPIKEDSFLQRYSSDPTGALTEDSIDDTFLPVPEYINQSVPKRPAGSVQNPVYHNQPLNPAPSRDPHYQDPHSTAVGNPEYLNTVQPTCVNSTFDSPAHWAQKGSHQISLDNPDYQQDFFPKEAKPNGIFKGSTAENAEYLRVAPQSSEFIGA
Sequence of Cytochrome P450 2C19 (P33261 whole entry): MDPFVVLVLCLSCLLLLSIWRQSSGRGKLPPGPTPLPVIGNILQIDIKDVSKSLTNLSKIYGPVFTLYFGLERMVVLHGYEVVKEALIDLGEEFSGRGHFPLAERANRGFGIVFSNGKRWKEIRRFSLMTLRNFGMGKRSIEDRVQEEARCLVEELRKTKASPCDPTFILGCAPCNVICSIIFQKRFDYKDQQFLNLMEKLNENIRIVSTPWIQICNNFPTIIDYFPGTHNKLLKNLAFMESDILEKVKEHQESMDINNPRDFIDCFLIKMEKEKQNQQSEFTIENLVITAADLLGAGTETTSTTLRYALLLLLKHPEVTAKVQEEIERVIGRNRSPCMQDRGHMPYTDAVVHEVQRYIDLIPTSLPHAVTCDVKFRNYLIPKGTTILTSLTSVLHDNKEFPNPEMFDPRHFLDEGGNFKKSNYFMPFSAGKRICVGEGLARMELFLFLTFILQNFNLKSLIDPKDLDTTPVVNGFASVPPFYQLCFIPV

CCOc1cc2ncc(C#N)c(Nc3ccc(OCc4cccc(F)c4)c(Cl)c3)c2cc1NC(=O)CC1CCSS1 (stereo not drawn)
Kd [1]: 14 nM | Kd [2]: 120 nM | CC50 (A549 [3]): 3400 nM | TI (NCI-H460 [4]): 4.1 | IC50 (Cytochrome P450 2C19): > 50000 nM | IC50 [5]: 10.9 to 11 nM | IC50 (Cytochrome P450 1A2): > 50000 nM | TI (CCRF-CEM [6]): >166 | half-life [7]: 1.43 h | half-life [8]: 0.955 h | GI50 (CCRF-CEM [9]): 150 nM | Kd [10]: 48 nM | TI (NCI-H322M [11]): >41.5 | inhibition [12]: 0% | half-life [13]: > 1 h | IC50 (Cytochrome P450 2D6): > 50000 nM | IC50 (Cytochrome P450 2C9): > 50000 nM | half-life [14]: 1 h | CC50 (MOLT-4 [15]): > 25000 nM | CC50 (NCI-H322M [16]): > 25000 nM | IC50 [17]: 120 nM | Kd [18]: 7.9 nM | half-life [19]: 0.893 h | IC50 [20]: 160 nM | CC50 (CCRF-CEM [21]): > 25000 nM | inhibition [22]: 0% | IC50 (Cytochrome P450 3A4): > 50000 nM | IC50 (Cytochrome P450 2B6): > 50000 nM | GI50 (NCI-H460 [23]): 470 nM | Kd [24]: 9.6 nM | TI (A549 [25]): 6.2 | GI50 (NCI-H322M [26]): 600 nM | Kd [27]: 12 nM | TI (MOLT-4 [28]): >156 | Kd [29]: 10 nM | Kd [30]: 10000 nM | IC50 (Cytochrome P450 2C8): > 50000 nM | GI50 (A549 [31]): 540 nM
